Laboratory results published in ChEMBL document CHEMBL3259614, “Design, synthesis, and structure-activity relationship studies of novel fused heterocycles-linked triazoles with good activity and water solubility” (J Med Chem, 2014).
In brackets after ≈: the same amount, converted by molar mass.

Columns and labels:
Type in all cases: functional
[1] = system: Candida albicans; assay: Antimicrobial activity against Candida albicans SC5314 after 24 hrs by serial dilution method; conditions: SC5314, 24 h
Method in brief: (§1)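 Broth serial dilution MIC in 96-well plates following NCCLS/CLSI methods. Compounds were dissolved in DMSO and serially diluted in growth medium, with incubation at 35 °C. […] C. parapsilosis 22019 served as the quality-control strain in each assay.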

[2] = system: Candida albicans; assay: Antimicrobial activity against Candida albicans Y0109 after 24 hrs by serial dilution method; conditions: Y0109, 24 h; method in brief: as §1
[3] = system: Candida parapsilosis; assay: Antimicrobial activity against Candida parapsilosis 22019 after 24 hrs by serial dilution method; conditions: Lodderomyces parapsilosis, 22019, 24 h; method in brief: as §1
[4] = system: Cryptococcus neoformans; assay: Antimicrobial activity against Cryptococcus neoformans 32609 after 72 hrs by serial dilution method; conditions: Cryptococcus neoformans, 32609, 72 h; method in brief: as §1
[5] = system: Nakaseomyces glabratus; assay: Antimicrobial activity against Candida glabrata 537 after 24 hrs by serial dilution method; conditions: Nakaseomyces glabratus, 537, 24 h; method in brief: as §1
[6] = system: Aspergillus fumigatus; assay: Antimicrobial activity against Aspergillus fumigatus 7544 after 48 hrs by serial dilution method; conditions: Aspergillus fumigatus, 7544, 48 h; method in brief: as §1

| MIC [1] [µg/mL] | MIC [2] [µg/mL] | MIC [3] [µg/mL] | MIC [4] [µg/mL] | MIC [5] [µg/mL] | MIC [6] [µg/mL] | SMILES |
| --- | --- | --- | --- | --- | --- | --- |
| 1 (≈ 2.08 µM) | 2 (≈ 4.16 µM) | 4 (≈ 8.32 µM) | 4 (≈ 8.32 µM) | 4 (≈ 8.32 µM) | 8 (≈ 16.6 µM) | Cc1ccc(-c2cc3c(s2)CCN([C@H](C)[C@](O)(Cn2cncn2)c2ccc(F)cc2F)C3)cc1 |
| 0.25 (≈ 0.514 µM) | 0.125 (≈ 0.257 µM) | 1 (≈ 2.06 µM) | 2 (≈ 4.12 µM) | 1 (≈ 2.06 µM) | 64 (≈ 132 µM) | C[C@@H](N1CCn2nc(-c3cccc(Cl)c3)nc2C1)[C@](O)(Cn1cncn1)c1ccc(F)cc1F |
| 0.125 (≈ 0.253 µM) | 0.25 (≈ 0.507 µM) | 0.25 (≈ 0.507 µM) | 0.25 (≈ 0.507 µM) | 0.5 (≈ 1.01 µM) | 8 (≈ 16.2 µM) | C[C@@H](N1CCc2nc(-c3cncc(C#N)c3)sc2C1)[C@](O)(Cn1cncn1)c1ccc(F)cc1F |
| 1 (≈ 2.13 µM) | 1 (≈ 2.13 µM) | 1 (≈ 2.13 µM) | 0.5 (≈ 1.06 µM) | 1 (≈ 2.13 µM) | 32 (≈ 68 µM) | C[C@@H](N1CCc2nc(Br)sc2C1)[C@](O)(Cn1cncn1)c1ccc(F)cc1F |
| 0.0625 (≈ 0.13 µM) | 0.125 (≈ 0.26 µM) | 0.25 (≈ 0.519 µM) | 0.25 (≈ 0.519 µM) | 0.125 (≈ 0.26 µM) | 32 (≈ 66.5 µM) | COc1cccc(-c2nc3n(n2)CCN([C@H](C)[C@](O)(Cn2cncn2)c2ccc(F)cc2F)C3)c1 |
| 0.0625 (≈ 0.134 µM) | 0.125 (≈ 0.269 µM) | 0.125 (≈ 0.269 µM) | 0.125 (≈ 0.269 µM) | 0.125 (≈ 0.269 µM) | 32 (≈ 68.7 µM) | Cc1ccc(-c2nc3n(n2)CCN([C@H](C)[C@](O)(Cn2cncn2)c2ccc(F)cc2F)C3)cc1 |
| 0.5 (≈ 0.981 µM) | 1 (≈ 1.96 µM) | 0.5 (≈ 0.981 µM) | 1 (≈ 1.96 µM) | 1 (≈ 1.96 µM) | 16 (≈ 31.4 µM) | CC(C)c1ccc(-c2nc3c(s2)CN([C@H](C)[C@](O)(Cn2cncn2)c2ccc(F)cc2F)CC3)cc1 |
| 1 (≈ 2.01 µM) | 1 (≈ 2.01 µM) | 1 (≈ 2.01 µM) | 2 (≈ 4.02 µM) | 1 (≈ 2.01 µM) | 16 (≈ 32.2 µM) | COc1cccc(-c2nc3c(s2)CN([C@H](C)[C@](O)(Cn2cncn2)c2ccc(F)cc2F)CC3)c1 |
| 0.0625 (≈ 0.127 µM) | 0.0625 (≈ 0.127 µM) | 0.25 (≈ 0.507 µM) | 0.25 (≈ 0.507 µM) | 0.5 (≈ 1.01 µM) | 8 (≈ 16.2 µM) | C[C@@H](N1CCc2nc(-c3ccc(C#N)nc3)sc2C1)[C@](O)(Cn1cncn1)c1ccc(F)cc1F |
| 0.25 (≈ 0.471 µM) | 0.125 (≈ 0.236 µM) | 0.5 (≈ 0.943 µM) | 0.25 (≈ 0.471 µM) | 0.5 (≈ 0.943 µM) | 16 (≈ 30.2 µM) | C[C@@H](N1CCn2nc(-c3ccc(Br)cc3)nc2C1)[C@](O)(Cn1cncn1)c1ccc(F)cc1F |
| 0.125 (≈ 0.262 µM) | 0.125 (≈ 0.262 µM) | 0.125 (≈ 0.262 µM) | 0.5 (≈ 1.05 µM) | 0.5 (≈ 1.05 µM) | 16 (≈ 33.6 µM) | C[C@@H](N1CCn2nc(-c3cccc(C#N)c3)nc2C1)[C@](O)(Cn1cncn1)c1ccc(F)cc1F |
| 0.25 (≈ 0.581 µM) | 0.125 (≈ 0.29 µM) | 0.25 (≈ 0.581 µM) | 0.25 (≈ 0.581 µM) | 0.25 (≈ 0.581 µM) | > 64 | C[C@@H](N1CCn2cc(C(C)(C)C)nc2C1)[C@](O)(Cn1cncn1)c1ccc(F)cc1F |
| 0.125 (≈ 0.262 µM) | 0.125 (≈ 0.262 µM) | 0.5 (≈ 1.05 µM) | 0.125 (≈ 0.262 µM) | 0.125 (≈ 0.262 µM) | 64 (≈ 134 µM) | C[C@@H](N1CCn2nc(-c3ccc(C#N)cc3)nc2C1)[C@](O)(Cn1cncn1)c1ccc(F)cc1F |
| 1 (≈ 2.14 µM) | 4 (≈ 8.56 µM) | 2 (≈ 4.28 µM) | 1 (≈ 2.14 µM) | 2 (≈ 4.28 µM) | 32 (≈ 68.4 µM) | C[C@@H](N1CCc2cc(-c3ccncc3)sc2C1)[C@](O)(Cn1cncn1)c1ccc(F)cc1F |
| 0.5 (≈ 1.04 µM) | 1 (≈ 2.08 µM) | 0.5 (≈ 1.04 µM) | 0.5 (≈ 1.04 µM) | 1 (≈ 2.08 µM) | 16 (≈ 33.2 µM) | Cc1ccc(-c2nc3c(s2)CN([C@H](C)[C@](O)(Cn2cncn2)c2ccc(F)cc2F)CC3)cc1 |
| 0.0625 (≈ 0.13 µM) | 0.0625 (≈ 0.13 µM) | 0.125 (≈ 0.26 µM) | 0.0625 (≈ 0.13 µM) | 0.125 (≈ 0.26 µM) | 32 (≈ 66.6 µM) | COc1cccc(-c2cn3c(n2)CN([C@H](C)[C@](O)(Cn2cncn2)c2ccc(F)cc2F)CC3)c1 |
| 0.0625 (≈ 0.13 µM) | 0.0625 (≈ 0.13 µM) | 0.125 (≈ 0.26 µM) | 0.125 (≈ 0.26 µM) | 0.125 (≈ 0.26 µM) | 32 (≈ 66.6 µM) | COc1ccc(-c2cn3c(n2)CN([C@H](C)[C@](O)(Cn2cncn2)c2ccc(F)cc2F)CC3)cc1 |
| 0.125 (≈ 0.273 µM) | 0.125 (≈ 0.273 µM) | 0.125 (≈ 0.273 µM) | 0.125 (≈ 0.273 µM) | 0.125 (≈ 0.273 µM) | 16 (≈ 35 µM) | C[C@@H](N1CCn2nc(-c3ccsc3)nc2C1)[C@](O)(Cn1cncn1)c1ccc(F)cc1F |
| 0.0625 (≈ 0.127 µM) | 0.125 (≈ 0.254 µM) | 0.125 (≈ 0.254 µM) | 0.125 (≈ 0.254 µM) | 0.5 (≈ 1.02 µM) | 16 (≈ 32.5 µM) | C[C@@H](N1CCc2nc(-c3ccc(C#N)cc3)sc2C1)[C@](O)(Cn1cncn1)c1ccc(F)cc1F |
| 0.5 (≈ 0.996 µM) | 1 (≈ 1.99 µM) | 2 (≈ 3.98 µM) | 1 (≈ 1.99 µM) | 1 (≈ 1.99 µM) | 32 (≈ 63.7 µM) | C[C@@H](N1CCc2nc(-c3ccc(Cl)cc3)sc2C1)[C@](O)(Cn1cncn1)c1ccc(F)cc1F |
| 0.25 (≈ 0.481 µM) | 0.5 (≈ 0.963 µM) | 0.5 (≈ 0.963 µM) | 1 (≈ 1.93 µM) | 0.125 (≈ 0.241 µM) | 16 (≈ 30.8 µM) | C[C@@H](N1CCn2nc(-c3ccc(C(F)(F)F)cc3)nc2C1)[C@](O)(Cn1cncn1)c1ccc(F)cc1F |
| 0.5 (≈ 0.963 µM) | 2 (≈ 3.85 µM) | 0.5 (≈ 0.963 µM) | 2 (≈ 3.85 µM) | 0.25 (≈ 0.481 µM) | 16 (≈ 30.8 µM) | C[C@@H](N1CCn2nc(-c3cccc(C(F)(F)F)c3)nc2C1)[C@](O)(Cn1cncn1)c1ccc(F)cc1F |
| 0.5 (≈ 1.12 µM) | 1 (≈ 2.24 µM) | 1 (≈ 2.24 µM) | 16 (≈ 35.8 µM) | 8 (≈ 17.9 µM) | > 16 | C[C@@H](N1CCn2nnc(C(=O)N(C)C)c2C1)[C@](O)(Cn1cncn1)c1ccc(F)cc1F |
| 1 (≈ 1.87 µM) | 0.5 (≈ 0.935 µM) | 2 (≈ 3.74 µM) | 0.5 (≈ 0.935 µM) | 1 (≈ 1.87 µM) | 32 (≈ 59.9 µM) | C[C@@H](N1CCc2sc(-c3cccc(C(F)(F)F)c3)cc2C1)[C@](O)(Cn1cncn1)c1ccc(F)cc1F |
| 0.125 (≈ 0.262 µM) | 0.125 (≈ 0.262 µM) | 0.25 (≈ 0.524 µM) | 0.125 (≈ 0.262 µM) | 1 (≈ 2.09 µM) | 64 (≈ 134 µM) | C[C@@H](N1CCn2nc(-c3cncc(C#N)c3)nc2C1)[C@](O)(Cn1cncn1)c1ccc(F)cc1F |
| 0.125 (≈ 0.266 µM) | 0.125 (≈ 0.266 µM) | 0.5 (≈ 1.07 µM) | 0.5 (≈ 1.07 µM) | 0.25 (≈ 0.533 µM) | 16 (≈ 34.1 µM) | C[C@@H](N1CCn2nc(-c3cccc(F)c3)nc2C1)[C@](O)(Cn1cncn1)c1ccc(F)cc1F |
| 0.25 (≈ 0.533 µM) | 0.125 (≈ 0.266 µM) | 0.125 (≈ 0.266 µM) | 0.125 (≈ 0.266 µM) | 0.125 (≈ 0.266 µM) | 32 (≈ 68.2 µM) | C[C@@H](N1CCn2nc(-c3ccc(F)cc3)nc2C1)[C@](O)(Cn1cncn1)c1ccc(F)cc1F |
| 0.25 (≈ 0.471 µM) | 0.125 (≈ 0.236 µM) | 0.5 (≈ 0.943 µM) | 1 (≈ 1.89 µM) | 1 (≈ 1.89 µM) | 16 (≈ 30.2 µM) | C[C@@H](N1CCn2nc(-c3cccc(Br)c3)nc2C1)[C@](O)(Cn1cncn1)c1ccc(F)cc1F |

| SMILES | MIC [1] [µg/mL] | MIC [2] [µg/mL] | MIC [3] [µg/mL] | MIC [4] [µg/mL] | MIC [5] [µg/mL] | MIC [6] [µg/mL] |
| --- | --- | --- | --- | --- | --- | --- |
| C[C@@H]1[C@H](O)[C@@H](C)/C=C/C=C/C=C/C=C/C=C/C=C/C=C/[C@H](O[C@@H]2O[C@H](C)[C@@H](O)[C@H](N)[C@@H]2O)C[C@@H]2O[C@](O)(C[C@@H](O)C[C@@H](O)[C@H](O)CC[C@@H](O)C[C@@H](O)CC(=O)O[C@H]1C)C[C@H](O)[C@H]2C(=O)O [AMPHOTERICIN B] | 1 (≈ 1.08 µM) | 1 (≈ 1.08 µM) | 0.5 (≈ 0.541 µM) | 1 (≈ 1.08 µM) | 0.5 (≈ 0.541 µM) | 4 (≈ 4.33 µM) |
